The subject of one data set is patients with CD. The conditions noted are these: cited from earlier work.
Data set [1] is classed as in vivo, human. The conditions noted are these: healthy subjects, ER formulation study. Summed up:
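ER absorption parameters were estimated from phase I data in healthy volunteers given the extended-release formulation. They were then incorporated into the exposure–response models to simulate ER q.d. regimens.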

Data set [2] in a line: Population pharmacokinetic analysis of upadacitinib IR formulation. In kind it is in vivo, human. Summed up: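 A population PK model previously built for healthy subjects and RA patients was the starting model. It was fitted to sparse CELEST plasma concentrations: weeks 2–16, validated LC-MS, sampling time relative to last dose recorded. Covariate effects were judged by differences in Cave between covariate groups. Dose was tested as a covariate on model parameters to assess dose proportionality.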

The format of data set [3] is in vivo, human. The conditions noted are these: for Cmax: human, plasma, oral. Summed up:
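Patients with Crohn's disease took oral IR tablets at 3, 6, 12 or 24 mg b.i.d. or 24 mg q.d. for a 16-week induction. Sparse plasma samples were taken at weeks 2, 4, 8, 12 and 16, with time from last dose recorded, and assayed by validated LC-MS. Steady-state Cmax and Cmin came from empirical Bayesian individual estimates. Cave = Dose/(CL/F × dosing interval). Values are median (5th–95th percentiles).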

Data set [4] has as its system subjects with moderate‐to‐severe active Crohn's disease. The experiment in a line: Regression. In kind it is in vivo, human. The conditions noted are these: Cave as exposure metric; week 12/16. Summed up:
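SES-CD came from centrally read ileocolonoscopy at screening and at a randomly assigned week 12 or 16, with the two weeks pooled. End points were endoscopic response 25% and 50% and endoscopic remission, with nonresponder imputation. Regression Emax models related them to individual steady-state Cave over the dosing interval. The study used placebo and 3–24 mg b.i.d. or 24 mg q.d. IR oral dosing.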

For data set [5] the following is noted: cited from earlier work.
[6] abbreviates: 3 mg b.i.d. IR, steady-state, CD patients, CELEST.
The mark [7] stands for this setting: 6 mg b.i.d. IR, steady-state, CD patients, CELEST.
[8] abbreviates: 12 mg b.i.d. IR, steady-state, CD patients, CELEST.
[9] abbreviates: 24 mg b.i.d. IR, steady-state, CD patients, CELEST.
The mark [10] stands for this setting: 24 mg q.d. IR, steady-state, CD patients, CELEST.

Molecules are shown by their SMILES. Values joined by “and” are separate entries in the source; they are usually repeats but may differ in a detail not shown here. Identical values can stand only once. Like-named read-outs stand apart in the source and are kept apart here. A value given as a limit tells only on which side of the number the result lay.

For `O=C(Nc1nc2cccc(-c3ccc(CN4CCS(=O)(=O)CC4)cc3)n2n1)C1CC1` [Filgotinib], the “efficacy in CD” value in the data set on patients with CD is listed as “has shown efficacy”.

Broadly, the Cmax is the highest concentration seen after dosing. As to `CC[C@@H]1CN(C(=O)NCC(F)(F)F)C[C@@H]1c1cnc2cnc3[nH]ccc3n12` [Upadacitinib], the “bioavailability of ER formulation relative to IR formulation” value in data set [1] is given as 74%. Moreover, the “dose proportionality of exposure” value in data set [2] (3–24 mg b.i.d.) was “approximately dose‐proportional”. For the same compound, the “higher Cave with renal impairment” value in data set [2] (creatinine clearance 50 mL/minute vs 110 mL/minute) turned out to be 28%. In data set [2] (population PK), the “CL/F in subjects with CD relative to healthy subjects” value was “comparable”; the “lower clearance in subjects with RA compared with non‐RA subjects” value is 22% and ~ 20%. Also, in data set [2] (population PK covariate), the “higher Cave in women compared with men” value was determined as 18%, the “lower CL/F in women compared with men” value stood at 15% and the “lower Vc/F in women compared with men” value was found to be 25%. For the same compound, the “difference in Cave among different covariate groups” value in data set [2] (renal impairment, sex, bodyweight covariates) was < 30%. Also, in data set [2] (same dose), the “lower Cave in subjects with CD than in subjects with RA” value is ~ 20%. In addition, in data set [2] (subjects with CD), the “Intersubject variability in CL/F” value is 41% and the “Intersubject variability in Vc/F” value was 29%. For the same compound, in data set [3] (setting [6]), the “Cave, median (5th to 95th percentiles)” value was 6.9 (4.6–14.1) ng/mL and the “Cmin, median (5th to 95th percentiles)” value is 1.2 (0.4–6.6) ng/mL. In data set [3] (setting [7]), the “Cave, median (5th to 95th percentiles)” value is 14.9 (7.6–25.2) ng/mL and the “Cmin, median (5th to 95th percentiles)” value is recorded as 2.6 (0.2–7.5) ng/mL. For the same compound, in data set [3] (setting [8]), the “Cave, median (5th to 95th percentiles)” value is listed as 26.7 (8.5–49.6) ng/mL; the “Cmax, median (5th to 95th percentiles)” value is on record as 80.7 (25.3–124) ng/mL; the “Cmin, median (5th to 95th percentiles)” value was 4.9 (0.2–25.2) ng/mL. Besides, in data set [3] (setting [9]), the “Cave, median (5th to 95th percentiles)” value was 55.1 (29.8–91.8) ng/mL and the “Cmin, median (5th to 95th percentiles)” value was 7.8 (1.8–20.7) ng/mL. In data set [3] (setting [10]), the “Cave, median (5th to 95th percentiles)” value is given as 25.1 (13.6–92.0) ng/mL and the “Cmin, median (5th to 95th percentiles)” value was 1.7 (0.3–34.2) ng/mL. In data set [3] (3 mg), the Cmax is 21.8 ng/mL. Also, the concentration in data set [3] (6 mg) peaked (Cmax) at 40.2 ng/mL. The peak concentration (Cmax) in data set [3] (24 mg) was determined as 161 ng/mL. In addition, in data set [4], the “EC50 for endoscopic remission” value stood at 0.027 µg/mL and the “EC50 for endoscopic response 50%” value was found to be 0.026 µg/mL. In data set [5] (3–48 mg IR or 7.5–45 mg ER, ref 21,23 (data on file at AbbVie)), the “dose proportionality of plasma exposures” value is given as “dose‐proportional”. Also, in data set [5] (IR formulation), the “functional half‐life” value is 3 to 4 h. Also, the “increase in bioavailability from the ER formulation after a high‐fat meal” value in data set [5] is recorded as ~ 20%. For the same compound, the “relative bioavailability of ER formulation” value in data set [5] (more extensive dataset in subjects with RA) is given as 76%. The “time to reach maximum plasma concentration” value in data set [5] (oral, IR formulation) was 1 to 2 h. Besides, in data set [5] (phase I study, healthy subjects), the “exposure of ER 15 mg and 30 mg q.d. vs IR 6 mg b.i.d. and 12 mg b.i.d.” value was “equivalent Cave and similar Cmax and Cmin”.

Turning to `C[C@@H]1CCN(C(=O)CC#N)C[C@@H]1N(C)c1ncnc2[nH]ccc12` [tofacitinib], the “efficacy in patients with CD” value in the data set on patients with CD (two phase II studies) was “did not demonstrate efficacy”.
